Results: ChEMBL document CHEMBL4680142, “Thiazolidine-2,4-dione-based irreversible allosteric IKK-β kinase inhibitors: Optimization into in vivo active anti-inflammatory agents” (Eur J Med Chem, 2020)
Active and inactive are the calls of the source. The calls are words filed in the database; no cut-off is given here.

What was measured:
RAW264.7 = assay: Antiinflammatory activity against mouse RAW264.7 cells assessed as reduction in LPS-induced TNF-alpha level at 0.1 to 1 uM incubated for 1 hr followed by LPS stimulation and measured after 24 hrs by ELISA; type: functional, cell-based; conditions: dose 0.1-1 µM, time 25.0 hrs
Summary of the method: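 RAW 264.7 cells (DMEM, 10% FBS, 37 °C, 5% CO2) plated at 2×10^5 cells/mL and left overnight. Compounds (0.1, 1, 10 µM) or NS-398 given for 1 h, then LPS 10 ng/mL for 24 h. Culture medium assayed by ELISA: competitive colorimetric for PGE2/TNF-α, mouse DuoSet for TNF-α/IL-6. IC50 is the concentration lowering the mediator to 50%.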

Mus musculus = assay: Antiinflammatory activity against LPS-induced sepsis C57BL/6 mouse model assessed as organism survival rate at 5 to 50 mg/kg, po administered 1 hr before LPS stimulation and measured after 16 hrs relative to control; type: functional; conditions: dose 5-50 mg/kg, time 17 hrs
Summary of the method: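 Male C57BL/6 mice (6 or 10 weeks), water only for 24 h beforehand. Compound given orally at 5 or 50 mg/kg 1 h before intraperitoneal injection of LPS (Salmonella enterica serotype enteritidis, 25 mg/kg in PBS); controls received PBS. Survival monitored for 36 h.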

`CN1CCN(CCCOc2ccc(N3C(=O)S/C(=C\c4ccc(Oc5ccc(C#N)cc5)cc4)C3=O)cc2)CC1` was tested, and the inhibition (RAW264.7) was “inactive” and the Survival (Mus musculus) was 100%.
